This note sets out measurements from ChEMBL document CHEMBL1144050, “Two novel acetogenins, annoglaxin and 27-hydroxybullatacin, from Annona glabra” (J Nat Prod, 1999).

In series [1] the test system is A498. As to the kind of experiment: Cytotoxicity against human A498 cells after 7 days by MTT assay. It counts as functional. The note with it: for EC50: Homo sapiens, A498, 168 h, read-out: ED50 (the source's name). Put shortly: (§1)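 Standard 7-day MTT cytotoxicity assay on human tumour lines: A-549 (lung carcinoma), MCF-7 (breast carcinoma), HT-29 (colon adenocarcinoma), A-498 (kidney carcinoma), PC-3 (prostate adenocarcinoma), PACA-2 (pancreatic carcinoma). Adriamycin was run as the positive control standard.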
In general terms: Formazan colour is commonly taken as a measure of viable cells.

Series [2] deals with A549. As to the kind of experiment: Cytotoxicity against human A549 cells after 7 days by MTT assay. Format: functional. The settings on record: A549, 168 h, read-out: ED50 (the source's name). A digest of the protocol:
as §1

Series [3] concerns PC-3. Nature of the series: Cytotoxicity against human PC-3 cells after 7 days by MTT assay. It counts as functional. The note with it: for EC50: Homo sapiens, PC-3, 168 h, read-out: ED50 (the source's name). A digest of the protocol: as §1
Series [4] has as its system MIA PaCa-2. Nature of the series: Cytotoxicity against human PACA2 cells after 7 days by MTT assay. It counts as functional. The note with it: for EC50: Homo sapiens, MIA PaCa-2, 168 h, read-out: ED50 (the source's name). Put shortly: as §1
The test system of series [5] is HT-29. Nature of the series: Cytotoxicity against human HT29 cells after 7 days by MTT assay. Format: functional. The settings on record: for EC50: Homo sapiens, HT-29, 168 h, read-out: ED50 (the source's name). Put shortly:
as §1

The subject of series [6] is MCF7. As to the kind of experiment: Cytotoxicity against human MCF7 cells after 7 days by MTT assay. It counts as functional. Put shortly:
as §1

In series [7] the test system is Artemia salina. Nature of the series: (§2) Toxicity in brine shrimp. It counts as organism-based. The settings on record: in vivo.
Series [8] is described as follows: as §2. It counts as organism-based. The settings on record: artemia salina, in vivo.

≈ marks a conversion by molar mass, not a printed value.

As to `COc1cccc2c1C(=O)c1c(O)c3c(c(O)c1C2=O)C[C@@](O)(C(=O)CO)C[C@@H]3O[C@H]1C[C@H](N)[C@H](O)[C@H](C)O1` [DOXORUBICIN], the EC50 in series [1] was 0.0019 µg/mL (≈ 0.0035 µM); in series [2], 1.3 ng/mL (≈ 0.00239 µM); in series [3] it was 0.02 µg/mL (≈ 0.0368 µM); in series [4], 0.0043 µg/mL (≈ 0.00791 µM); in series [5] it was 0.01 µg/mL (≈ 0.0184 µM); in series [6] (Homo sapiens, MCF7, 168 h, read-out: ED50 (the source's name)), 0.09 µg/mL (≈ 0.166 µM).

On to `CCCCCCC[C@H](O)CC[C@H](O)[C@H]1CC[C@H]([C@H]2CC[C@H]([C@H](O)CCCCCCCCCC[C@@H](O)CC3=C[C@H](C)OC3=O)O2)O1`, for which the ED50 is recorded as 3.1 ×10⁻⁸ ug/ml in series [1]; less than 1 ×10⁻⁹ ug/ml in series [3]; less than 1 ×10⁻⁹ ug/ml in series [4]; 1.8 ×10⁻⁵ ug/ml in series [5]; 7.8 ×10⁻⁴ ug/ml in series [6]. Besides, the EC50 in series [2] was 2.1 ng/mL (≈ 0.00329 µM). The LC50 in series [7] is on record as 4.3 ×10⁻² ug/ml.

In the case of `CCCCCCCCCC[C@H](O)C[C@@H](O)[C@H]1CC[C@H]([C@H](O)CCC(=O)CCC[C@H](O)CCCCCC2=C[C@H](C)OC2=O)O1` [ANNOGLAXIN], the EC50 was found to be 1.8 µg/mL (≈ 2.95 µM) in series [1]; 1100 ng/mL (≈ 1.8 µM) in series [2]; 0.87 µg/mL (≈ 1.42 µM) in series [3]; 1.6 µg/mL (≈ 2.62 µM) in series [4]; 0.18 µg/mL (≈ 0.295 µM) in series [5]. Also, the ED50 in series [6] stood at 4.3 ×10⁻⁴ ug/ml. The LC50 in series [8] was 0.29 µg/mL (≈ 0.475 µM).
